ChEMBL document CHEMBL1126057, “Highly water-soluble lipophilic prodrugs of the anti-HIV nucleoside analogue 2',3'-dideoxycytidine and its 3'-fluoro derivative” (J Med Chem, 1992)
Values after ≈ are worked out from the molar mass of the structure shown. Blank lines part the entries; values can stand above or below the compound they belong to.

Columns and labels:
[1] = Half-life in potassium phosphate buffered saline(PBS) at 37 degree C.; type: ADME
Method in brief: (§1)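 Prodrug at 5 × 10^-5 M in PBS, pH 7.4, incubated at 37 °C. A317 read at regular intervals. Pseudo-first-order rate constant taken from the slope of ln(absorbance) vs time, then converted to t1/2.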

[2] = Partition coefficient (P); details: octanol/water
[3] = Water solubility of the compound.; type: ADME; details: read-out: S
Method in brief: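 Solubility in double-distilled water at room temperature, in mg/mL.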

[4] = pKa value of the compound.; type: physicochemical
Method in brief: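 pKa determined by UV spectroscopy at room temperature.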

[5] = test system: CCRF-CEM; test: The compound was tested for the antiviral activity against HIV from CEM-IW human lymphocyte,; type: functional; details: read-out: ED50 (the source's name)
Method in brief: (§2)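 CEM-IW human lymphocytes in culture; reduction of HIV cytopathic effect. Value is the concentration (µM) producing 50% antiviral effect.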

[6] = test system: CCRF-CEM; test: The compound was tested for the cytotoxicity against HIV from CEM-IW human lymphocyte; type: functional, cell-based
Method in brief: (§3)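 Cytotoxicity in the same cell cultures as the antiviral assays, measured as 50% growth inhibition by tetrazolium dye assay. Value is the concentration (µM) producing 50% cytotoxicity.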

[7] = The compound was tested for the antiviral activity against Rauscher murine leukemia virus; type: functional; details: Mus musculus; read-out: ED50 (the source's name)
Method in brief: (§4)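 UV-XC plaque reduction assay for Rauscher murine leukemia virus in SC-1 cells in culture, in vitro. Value is the concentration (µM) producing 50% antiviral effect.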

[8] = The compound was tested for the cytotoxicity against Rauscher murine leukemia virus; type: functional, Mus musculus; method in brief: as §3
[9] = Half-life in potassium phosphate buffered saline (PBS) at 37 degree C.; type: ADME; method in brief: as §1
[10] = Half-life in 10% serum solution at 37 degree C.; type: ADME, cell-free
Method in brief: (§5)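 Diisopropylamino prodrugs diluted from 10^-2 M stock into human serum, made up with buffer to 10% or 20% serum, or mixed with serum to 90% serum. Incubated at 37 °C; 50-µL aliquots withdrawn at intervals, diluted with buffer, A317 read. Half-life taken from the pseudo-first-order rate constant, i.e. the slope of ln(absorbance) vs time.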

[11] = Half-life in 1N HCl at 37 degree C.; type: ADME
Method in brief: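 Diisopropylamino prodrugs at 5 × 10^-5 M in 1 N HCl at 37 °C. Absorbance at 317 nm recorded at regular intervals. ln(absorbance) vs time plotted; slope gives the pseudo-first-order hydrolysis rate constant, from which t1/2 was calculated.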

[12] = Half-life in 20% serum solution at 37 degree C.; type: ADME, cell-free; method in brief: as §5
[13] = Half-life in 90% serum solution at 37 degree C.; type: ADME, cell-free; method in brief: as §5
[14] = The compound was tested for the antiviral activity against Rauscher murine leukemia virus in SC-1 cells; type: functional; details: Mus musculus, read-out: ED50 (the source's name); method in brief: as §4
[15] = The compound was tested for the cytotoxicity in SC-1 cells; details: Mus musculus
[16] = Half-life in potassium phosphate buffered saline (PBS) at 37 degree C(0% serum solution).; type: ADME; method in brief: as §1
[17] = test system: CCRF-CEM; test: The compound was tested for the antiviral activity against HIV from CEM-IW human lymphocyte; type: functional; details: read-out: ED50 (the source's name); method in brief: as §2

SMILES: O=c1nc(/N=C\N2CCCC2)ccn1C1CCC(CO)O1 (stereo unspecified)
- half-life [1]: 128 min
- P [2]: -0.467

SMILES: Nc1ccn(C2CC(F)C(CO)O2)c(=O)n1 (stereo unspecified)
- solubility [3]: 15 mg/mL (≈ 65.4 mM)
- pKa [4]: 4.22
- EC50 [5]: 160 nM
- IC50 [6]: > 3200 µM
- EC50 [7]: 158 µM
- IC50 [8]: > 1 mM
- P [2]: -0.893

SMILES: O=c1nc(/N=C\N2CCOCC2)ccn1C1CC(F)C(CO)O1 (stereo unspecified)
- half-life [1]: 224 min
- P [2]: -0.676

SMILES: O=c1nc(/N=C\N2CCOCC2)ccn1C1CCC(CO)O1 (stereo unspecified)
- half-life [1]: 235 min
- P [2]: -0.967

SMILES: CC(C)N(/C=N\c1ccn(C2CC(F)C(CO)O2)c(=O)n1)C(C)C (stereo unspecified)
- half-life [10]: 3140 min
- half-life [11]: 348 min
- half-life [1]: 3130 min
- half-life [12]: 2.35 days
- half-life [13]: 3.61 days
- solubility [3]: 25 mg/mL (≈ 73.4 mM)
- pKa [4]: 5.13
- EC50 [5]: 675 nM
- IC50 [6]: > 200 µM
- EC50 [14]: 518 µM
- IC50 [15]: > 1 mM

SMILES: CC(C)N(/C=N\c1ccn(C2CCC(CO)O2)c(=O)n1)C(C)C (stereo unspecified)
- half-life [10]: 2840 min
- half-life [11]: 234 min
- half-life [16]: 2850 min
- half-life [12]: 2.13 days
- half-life [13]: 2.73 days
- solubility [3]: > 300 mg/mL
- pKa [4]: 5.28
- EC50 [5]: 65 nM
- IC50 [6]: > 200 µM
- EC50 [7]: 20.6 µM
- IC50 [8]: > 1 mM
- P [2]: 0.724

SMILES: CN(C)/C=N\c1ccn(C2CC(F)C(CO)O2)c(=O)n1 (stereo unspecified)
- half-life [1]: 280 min
- IC50 [6]: > 200 µM
- EC50 [14]: 214 µM
- EC50 [17]: 230 nM
- P [2]: -0.64
- IC50 [15]: > 1 mM

SMILES: CCN(/C=N\c1ccn(C2CC(F)C(CO)O2)c(=O)n1)CC (stereo unspecified)
- half-life [1]: 610 min
- P [2]: 0.227

Now from value to compound, other results behind:

- half-life [9]: 228 min
- P [2]: -0.951
SMILES: CN(C)/C=N\c1ccn(C2CCC(CO)O2)c(=O)n1 (stereo unspecified)

- half-life [1]: 520 min
- P [2]: -0.059
SMILES: CCN(/C=N\c1ccn(C2CCC(CO)O2)c(=O)n1)CC (stereo unspecified)

- half-life [1]: 378 min
- P [2]: 0.358
SMILES: O=c1nc(/N=C\N2CCCCC2)ccn1C1CC(F)C(CO)O1 (stereo unspecified)

- half-life [1]: 154 min
- P [2]: -0.162
SMILES: O=c1nc(/N=C\N2CCCC2)ccn1C1CC(F)C(CO)O1 (stereo unspecified)

- half-life [1]: 935 min
SMILES: CCCN(/C=N\c1ccn(C2CC(F)C(CO)O2)c(=O)n1)CCC (stereo unspecified)

- half-life [1]: 384 min
- P [2]: 0.057
SMILES: O=c1nc(/N=C\N2CCCCC2)ccn1C1CCC(CO)O1 (stereo unspecified)

- solubility [3]: 78 mg/mL (≈ 369 mM)
- pKa [4]: 4.42
- EC50 [7]: 2.2 µM
SMILES: Nc1ccn([C@H]2CC[C@@H](CO)O2)c(=O)n1 [ZALCITABINE]
- IC50 [8]: > 1 mM

- half-life [1]: 788 min
- P [2]: 0.948
SMILES: CCCN(/C=N\c1ccn(C2CCC(CO)O2)c(=O)n1)CCC (stereo unspecified)
